# Measurements taken from PubChem BioAssay.
# “And” between values parts separate entries of the source, which are not always exact repeats. Equal entries are not always repeated. The source made the active and inactive calls.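 The calls were made as follows, unless noted: active = viability loss from added drug above about 55%, and viability with drug at most 40%, in both replicates (limit read from the data, passing the limit was not always enough); inconclusive = both conditions met in only one replicate; inactive = neither replicate meets both conditions.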
# Columns and labels:
# [1] = Her2 expression decrease, cell viability multiplex – SKBR3 breast tumor cells, AlphaScreen, ATP viability, primary screen (AID 461;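 active = Her2 level under about 52% in both replicate screens, with viability over 70% of control, limit read from the data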;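 as to Her2 level: lower value means less Her2 protein in the cells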;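 as to viability: percent of carrier control wells set as 100% viability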); details: SKBR3 Her2 protein level, 18-24 h, measured here: SKBR3 viability, ATP luminescence, at 10 µM
# [2] = target: Receptor tyrosine-protein kinase erbB-2 (Homo sapiens) (UniProt P04626); experiment: as above; details: 18-24 h, at 10 µM, stronger effect = lower value
# Chain of Receptor tyrosine-protein kinase erbB-2 (Homo sapiens) (P04626 whole entry, looked up): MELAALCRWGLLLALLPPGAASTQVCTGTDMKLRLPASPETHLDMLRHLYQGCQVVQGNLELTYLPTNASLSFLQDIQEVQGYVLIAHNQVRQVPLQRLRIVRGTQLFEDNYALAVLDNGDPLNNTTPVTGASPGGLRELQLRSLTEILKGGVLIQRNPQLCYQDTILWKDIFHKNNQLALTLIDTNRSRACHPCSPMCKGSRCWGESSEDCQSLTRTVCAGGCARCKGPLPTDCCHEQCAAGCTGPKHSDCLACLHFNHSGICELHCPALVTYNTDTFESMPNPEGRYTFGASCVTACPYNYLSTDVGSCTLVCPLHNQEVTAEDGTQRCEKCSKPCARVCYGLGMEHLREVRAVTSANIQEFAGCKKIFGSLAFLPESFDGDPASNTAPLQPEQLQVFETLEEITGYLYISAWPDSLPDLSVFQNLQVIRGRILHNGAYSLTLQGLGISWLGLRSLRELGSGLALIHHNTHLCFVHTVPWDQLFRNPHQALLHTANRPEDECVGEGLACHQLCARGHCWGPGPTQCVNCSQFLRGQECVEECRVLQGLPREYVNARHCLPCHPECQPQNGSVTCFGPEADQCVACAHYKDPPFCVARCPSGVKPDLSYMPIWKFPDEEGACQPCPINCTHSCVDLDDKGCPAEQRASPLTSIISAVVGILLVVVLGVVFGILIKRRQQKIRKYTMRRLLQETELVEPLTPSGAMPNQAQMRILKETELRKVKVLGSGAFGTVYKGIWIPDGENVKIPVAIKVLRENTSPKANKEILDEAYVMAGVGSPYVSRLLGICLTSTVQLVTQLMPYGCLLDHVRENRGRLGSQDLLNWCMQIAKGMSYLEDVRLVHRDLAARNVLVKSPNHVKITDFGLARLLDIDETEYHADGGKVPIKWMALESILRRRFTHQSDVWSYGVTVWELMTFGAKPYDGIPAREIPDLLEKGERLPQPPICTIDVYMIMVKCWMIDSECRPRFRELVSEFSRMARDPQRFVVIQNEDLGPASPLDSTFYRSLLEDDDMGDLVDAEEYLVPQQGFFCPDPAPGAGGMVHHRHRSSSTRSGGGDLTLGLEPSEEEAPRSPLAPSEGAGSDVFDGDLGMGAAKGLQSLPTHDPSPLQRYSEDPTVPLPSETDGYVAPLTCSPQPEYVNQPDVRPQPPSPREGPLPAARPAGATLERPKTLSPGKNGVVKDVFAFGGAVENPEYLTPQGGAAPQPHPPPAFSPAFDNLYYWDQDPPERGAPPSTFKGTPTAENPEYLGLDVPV
# [3] = reduced viability of SK-BR-3 breast cancer cells – cell-based, 24 h, human, pilot screen (AID 572;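 active = viability at or below 10% of carrier control in both of two separate runs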;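 also: compound exposure lasted between 18 and 24 h rather than exactly 24 h; 100% = carrier-treated control wells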); details: SK-BR-3 viability, CellTiter-Glo luminescence, at 10 µM, stronger effect = lower value
# [4] = HUVEC growth inhibition – cell-based, human, primary screen (AID 575;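 active = viability at or below 30% in both replicate assays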;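 also: 100% = median of untreated cell wells with 0.1% DMSO on each plate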); details: HUVEC proliferation, CellTiter-Glo luminescence, 72 h; at 10 µM; stronger effect = lower value
# In short: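 Test system: primary human umbilical vein endothelial cells; medium: endothelial basal medium with 2% FBS plus growth supplements; dosing: 10 µM compound only; times: 72 h treatment at 37 °C; signal: CTG luminescence; read-out: % viability relative to median vehicle-well signal on each plate; control set: vehicle and MePR control wells; plate: 384-well, collagen-coated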
# [5] = H69AR cell proliferation blockers – human, duplicate replicates, primary screen (AID 580;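 active = viability at or under a set limit in both replicates, limit being median viability minus 3 SD, cut at about 48% in these data, passing the limit was not always enough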;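 also: 100% = mean luminescence of untreated wells and 0% = no signal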); details: H69AR lung tumor cells viability, ATP luminescence, 72 h; at 10 µM; stronger effect = lower value
# [6] = MRP1 drug-resistance reversers in H69AR cells – cell-based, doxorubicin co-treatment, pilot screen (AID 601); details: CellTiter-Glo, 72 h, at 10 µM; for differential viability (reversal): stronger effect = higher value
# [7] = yeast transport mutant growth inhibition pilot in 384-well plates, post-Golgi transport modulator project (AID 636; in the data active = inhibition above about 31%); details: absorbance 615 nm, about 18 h, stronger effect = higher value
# [8] = growth suppression of yeast trafficking mutant, preliminary HTS, modulators of trafficking downstream of Golgi apparatus project, 1536-format plate, OD 615 nm (AID 637; in the data active = inhibition above about 30%); details: yeast transport mutant growth, absorbance 615 nm, 18 h; stronger effect = higher value
# [9] = H69AR cells + 2 uM doxorubicin, measured here: viability with 2 uM doxorubicin, stronger effect = lower value
# [10] = H69AR cells, compound alone cytotoxicity
Compound,viability [1] [%],Her2 level [2],viability [3],viability [4],viability [5],differential viability (reversal) ([6]; H69AR cells + 2 uM doxorubicin),"viability [6, 9]","viability [6, 10]",inhibition [7],inhibition [8]
CCOC(=O)C1CCN(c2c(NCCN3CCN(c4ccccc4)CC3)c(=O)c2=O)CC1,87.5,98.5% (inactive),87.5% (inactive),92.1% (inactive),99.1% (inactive),-5.04% (inactive),104%,99.1%,0.38% (inactive),-3.33% (inactive)
C[C@]12CCC(=O)C=C1CC[C@@H]1[C@@H]2[C@@H](O)C[C@@]2(C)[C@H]1CC[C@]2(O)C(=O)COC(=O)CCC(=O)O,95,120% (inactive),95% (inactive) and 100% (inactive),81.3% (inactive) and 75% (inactive),111% (inactive) and 103% (inactive),9.53% (inactive) and -0.58% (inactive),101% and 103%,111% and 103%,-3.38% (inactive),6.33% (inactive)
O=C(O)c1cccc(S(=O)(=O)N2CCOCC2)c1,118,121% (inactive),118% (inactive),95% (inactive),98.9% (inactive),3.4% (inactive),95.5%,98.9%,-1.37% (inactive),11.3% (inactive)
O=C(Nc1ccc(CN2CCOCC2)cc1)c1cc2ccccc2oc1=O,99.5,88% (inactive),99.5% (inactive),92.2% (inactive),82.6% (inactive),2.02% (inactive),80.6%,82.6%,-2.37% (inactive),3.39% (inactive)
Nn1c(SCC(=O)NC2CCCCC2)nnc1C1CC1,102,111% (inactive),102% (inactive),98.4% (inactive),103% (inactive),0.415% (inactive),103%,103%,-0.52% (inactive),10.8% (inactive)
CCOC(=O)CNC(=O)C(Cc1ccccc1)NS(=O)(=O)c1ccc2c(c1)CCC(=O)N2 (stereo not given),101,114% (inactive),101% (inactive),92.8% (inactive),90.7% (inactive),-0.925% (inactive),91.7%,90.7%,1.84% (inactive),-5.64% (inactive)
N#CCCNCC1(c2ccccc2)CCCC1,96,94% (inactive),96% (inactive),106% (inactive),102% (inactive),12.9% (inactive),89.4%,102%,2.97% (inactive),-4.13% (inactive)
CCOC(=O)N1CCN(S(=O)(=O)c2cc(C)c(C)cc2C)CC1,96.5,87% (inactive),96.5% (inactive),104% (inactive),95.3% (inactive),6.04% (inactive),89.3%,95.3%,-4.34% (inactive),2.22% (inactive)
Cc1ccc(-c2nc3ccccc3[nH]2)s1,74,95.5% (inactive),74% (inactive),59.8% (inactive),58.8% (inactive),4.25% (inactive),54.5%,58.8%,0.77% (inactive),-9% (inactive)
CCN(CC)CCCN1C(=O)C(=O)/C(=C(/O)c2ccccc2)C1c1ccccn1 (stereo not given),96.5,100% (inactive),96.5% (inactive),111% (inactive),96% (inactive),6.26% (inactive),89.7%,96%,-1.35% (inactive),-4.92% (inactive)
Cc1cc(N2C(=O)C3C4C=CC(C4)C3C2=O)ccc1Br (stereo not given),107,99.5% (inactive),107% (inactive),87.8% (inactive),101% (inactive),11.6% (inactive),89.3%,101%,-6.58% (inactive),-5.4% (inactive)
COC(=O)c1cc2ccsc2n1Cc1nc(-c2ccc(OC)cc2)oc1C,85.5,82% (inactive),85.5% (inactive),67.5% (inactive),83.6% (inactive),-12% (inactive),95.6%,83.6%,0.13% (inactive),-4.67% (inactive)
O=S(=O)(NCc1ccco1)c1cccc2cccnc12,105,93.5% (inactive),105% (inactive),89.7% (inactive),79% (inactive),-9.52% (inactive),88.5%,79%,-1.18% (inactive),-1.45% (inactive)
Cn1c(=O)c2ncn(CC(=O)NCCOc3ccc(C(C)(C)C)cc3)c2n(C)c1=O,96.5,110% (inactive),96.5% (inactive),100% (inactive),76.2% (inactive),-17.6% (inactive),93.8%,76.2%,-5.45% (inactive),-6.03% (inactive)
c1ccc(CNc2ncnc3ccccc23)cc1,86,87% (inactive),86% (inactive),58.2% (inactive),83.8% (inactive),-13.6% (inactive),97.3%,83.8%,-5% (inactive),3.93% (inactive)
COc1ccc2cc(C#N)c(NC(C)C)nc2c1,90.5,63% (inactive),90.5% (inactive),90.8% (inactive),75.4% (inactive),-6.05% (inactive),81.4%,75.4%,-2.76% (inactive),2.91% (inactive)
COC(=O)c1ccc2ncccc2c1,110,131% (inactive),110% (inactive),111% (inactive),107% (inactive),7.81% (inactive),98.8%,107%,-1.32% (inactive),7.7% (inactive)
COc1ccc(Cc2nnc(NC(=O)Cc3cccs3)s2)cc1,104,112% (inactive),104% (inactive),103% (inactive),106% (inactive),5.58% (inactive),101%,106%,0.41% (inactive),-4.29% (inactive)
O=C(COC(=O)C1CC1)c1c[nH]c2ccccc12,93.5,107% (inactive),93.5% (inactive),105% (inactive),115% (inactive),14.9% (inactive),100%,115%,3.24% (inactive),-11.3% (inactive)
CCC1(NC(C)=O)CC2CC1CC2NC(C)=O (stereo not given),94.5,100% (inactive),94.5% (inactive),107% (inactive),100% (inactive),11% (inactive),89.1%,100%,-3.2% (inactive),-5.74% (inactive)
COc1cccc(Cn2c(OCC3CCCO3)nc3c2c(=O)n(C)c(=O)n3C)c1 (stereo not given),86.5,86% (inactive),86.5% (inactive),104% (inactive),101% (inactive),-0.075% (inactive),101%,101%,-2.11% (inactive),3.77% (inactive)
CCOC(=O)N1CCN(C(=O)c2ccc3c(SCC(=O)O)c4c(nc3c2)CCCC4)CC1,95.5,92.5% (inactive),95.5% (inactive),93.8% (inactive),100% (inactive),6.52% (inactive),93.9%,100%,0.13% (inactive),22.3% (inactive)
O=C(CSc1nc2ccsc2c(=O)n1NC(=O)c1ccccc1)Nc1nccs1,105,86.5% (inactive),105% (inactive),96.9% (inactive),100% (inactive),2.06% (inactive),98%,100%,-4.74% (inactive),-2.83% (inactive)
O=C(CSc1nnc(CNC(=O)c2cccs2)o1)NCCc1ccccc1,104,103% (inactive),104% (inactive),92.4% (inactive),101% (inactive),2.05% (inactive),98.6%,101%,-0.9% (inactive),-3% (inactive)
CC(C)OC(=O)CSc1nc2cccnc2n1C1CCCCC1,124,93.5% (inactive),124% (inactive),112% (inactive),95.3% (inactive),5.92% (inactive),89.4%,95.3%,-5.33% (inactive),3.44% (inactive)
Cc1nc2ccc(NC(=O)N3CCC(c4ccccc4)C3)cc2nc1C (stereo not given),101,93.5% (inactive),101% (inactive),57.7% (inactive),74.8% (inactive),9.41% (inactive),65.4%,74.8%,-4.21% (inactive),-1.43% (inactive)
COc1cc(OC)cc(-c2nnc(SCC(=O)Nc3cc(C)on3)o2)c1,92.5,81% (inactive),92.5% (inactive),82.7% (inactive),79.6% (inactive),-7.97% (inactive),87.6%,79.6%,-5.53% (inactive),-4.33% (inactive)
NCC(O)COc1ccc2c(c1)OCO2 (stereo not given),99,120% (inactive),99% (inactive),104% (inactive),100% (inactive),3.33% (inactive),97%,100%,3.16% (inactive),6.39% (inactive)
